System: U2OS
Experiment: Multiplex assay against U2OS
Type: toxicity, cell-based
Details: human
Summary of the method: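 At seeding, live cells were stained with Hoechst33342, BioTracker Green Microtubule Cytoskeleton Dye, MitoTracker Red and Annexin V Alexa Fluor 680. After compound addition they were imaged on a CQ1 microscope at 37°C and 5% CO2, and CellPathfinder machine-learning gating sorted them into Hoechst high-intensity objects or normal cells, with normal cells further split into healthy, pyknosed or fragmented nuclei and pyknosed cells into mitotic or apoptotic. Tubulin, mitochondrial-mass and membrane-permeability phenotypes are given as per cents of cells with healthy nuclei.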

[1] = 12 h, 1 µM, compound concentration 1 uM, replicate 1
[2] = 12 h, 1 µM, compound concentration 1 uM, replicate 2
[3] = 12 h, 10 µM, compound concentration 10 uM, replicate 1
[4] = 12 h, 10 µM, compound concentration 10 uM, replicate 2
[5] = 24 h, 1 µM, compound concentration 1 uM, replicate 1
[6] = 24 h, 1 µM, compound concentration 1 uM, replicate 2
[7] = 24 h, 10 µM, compound concentration 10 uM, replicate 1
[8] = 24 h, 10 µM, compound concentration 10 uM, replicate 2
[9] = 48 h, 1 µM, compound concentration 1 uM, replicate 1
[10] = 48 h, 1 µM, compound concentration 1 uM, replicate 2
[11] = 48 h, 10 µM, compound concentration 10 uM, replicate 1
[12] = 48 h, 10 µM, compound concentration 10 uM, replicate 2

Structure (SMILES): C[C@H](N)COC(=O)[C@@H](CCCCN)NC(=O)Cc1c(-c2ccc3ccccc3c2)[nH]c2c1ccc1ccccc12
- Population Apoptotic (%) [1]: 73%
- Population Fragmented Nuclei (%) [1]: 26%
- Population Healthy Nuclei (%) [1]: 66%
- Population Hoechst High Intensity Objects (%) [1]: 3%
- Population Membrane Permeable-Phenotype (%) [1]: 6%
- Population Mitochondria Different-Phenotype (%) [1]: 3%
- Population Mitotic Cells (%) [1]: 26%
- Population Normal (%) [1]: 96%
- Population Pyknosed Nuclei (%) [1]: 6%
- Population Tubulin-Different-Phenotype (%) [1]: 3%
- Total Cell Count [1]: 244
- Population Apoptotic (%) [2]: 75%
- Population Fragmented Nuclei (%) [2]: 14%
- Population Healthy Nuclei (%) [2]: 78%
- Population Hoechst High Intensity Objects (%) [2]: 0%
- Population Membrane Permeable-Phenotype (%) [2]: 4%
- Population Mitochondria Different-Phenotype (%) [2]: 2%
- Population Mitotic Cells (%) [2]: 25%
- Population Normal (%) [2]: 99%
- Population Tubulin-Different-Phenotype (%) [2]: 4%
- Total Cell Count [2]: 128
- Population Apoptotic (%) [3]: 78%
- Population Fragmented Nuclei (%) [3]: 23%
- Population Healthy Nuclei (%) [3]: 69%
- Population Hoechst High Intensity Objects (%) [3]: 2%
- Population Membrane Permeable-Phenotype (%) [3]: 5%
- Population Mitochondria Different-Phenotype (%) [3]: 1%
- Population Mitotic Cells (%) [3]: 21%
- Population Normal (%) [3]: 97%
- Population Pyknosed Nuclei (%) [3]: 7%
- Population Tubulin-Different-Phenotype (%) [3]: 3%
- Total Cell Count [3]: 279
- Population Apoptotic (%) [4]: 50%
- Population Fragmented Nuclei (%) [4]: 24%
- Population Healthy Nuclei (%) [4]: 73%
- Population Hoechst High Intensity Objects (%) [4]: 0%
- Population Membrane Permeable-Phenotype (%) [4]: 17%
- Population Mitochondria Different-Phenotype (%) [4]: 3%
- Population Mitotic Cells (%) [4]: 50%
- Population Normal (%) [4]: 100%
- Population Pyknosed Nuclei (%) [4]: 1%
- Population Tubulin-Different-Phenotype (%) [4]: 5%
- Total Cell Count [4]: 106
- Population Apoptotic (%) [5]: 83%
- Population Fragmented Nuclei (%) [5]: 22%
- Population Healthy Nuclei (%) [5]: 68%
- Population Hoechst High Intensity Objects (%) [5]: 2%
- Population Membrane Permeable-Phenotype (%) [5]: 3%
- Population Mitochondria Different-Phenotype (%) [5]: 1%
- Population Mitotic Cells (%) [5]: 16%
- Population Normal (%) [5]: 97%
- Population Pyknosed Nuclei (%) [5]: 8%
- Population Tubulin-Different-Phenotype (%) [5]: 2%
- Total Cell Count [5]: 292
- Population Apoptotic (%) [6]: 90%
- Population Fragmented Nuclei (%) [6]: 16%
- Population Healthy Nuclei (%) [6]: 77%
- Population Hoechst High Intensity Objects (%) [6]: 1%
- Population Membrane Permeable-Phenotype (%) [6]: 6%
- Population Mitotic Cells (%) [6]: 10%
- Population Normal (%) [6]: 98%
- Population Pyknosed Nuclei (%) [6]: 5%
- Population Tubulin-Different-Phenotype (%) [6]: 3%
- Total Cell Count [6]: 170
- Population Apoptotic (%) [7]: 81%
- Population Fragmented Nuclei (%) [7]: 19%
- Population Healthy Nuclei (%) [7]: 73%
- Population Hoechst High Intensity Objects (%) [7]: 2%
- Population Membrane Permeable-Phenotype (%) [7]: 5%
- Population Mitochondria Different-Phenotype (%) [7]: 1%
- Population Mitotic Cells (%) [7]: 18%
- Population Normal (%) [7]: 97%
- Population Pyknosed Nuclei (%) [7]: 6%
- Population Tubulin-Different-Phenotype (%) [7]: 2%
- Total Cell Count [7]: 337
- Population Apoptotic (%) [8]: 100%
- Population Fragmented Nuclei (%) [8]: 17%
- Population Healthy Nuclei (%) [8]: 79%
- Population Membrane Permeable-Phenotype (%) [8]: 11%
- Population Mitochondria Different-Phenotype (%) [8]: 3%
- Population Mitotic Cells (%) [8]: 0%
- Population Pyknosed Nuclei (%) [8]: 2%
- Population Tubulin-Different-Phenotype (%) [8]: 6%
- Total Cell Count [8]: 142
- Population Apoptotic (%) [9]: 79%
- Population Fragmented Nuclei (%) [9]: 16%
- Population Healthy Nuclei (%) [9]: 78%
- Population Hoechst High Intensity Objects (%) [9]: 1%
- Population Membrane Permeable-Phenotype (%) [9]: 2%
- Population Mitochondria Different-Phenotype (%) [9]: 2%
- Population Mitotic Cells (%) [9]: 20%
- Population Normal (%) [9]: 98%
- Population Pyknosed Nuclei (%) [9]: 5%
- Population Tubulin-Different-Phenotype (%) [9]: 2%
- Total Cell Count [9]: 440
- Population Apoptotic (%) [10]: 73%
- Population Fragmented Nuclei (%) [10]: 17%
- Population Healthy Nuclei (%) [10]: 73%
- Population Hoechst High Intensity Objects (%) [10]: 2%
- Population Membrane Permeable-Phenotype (%) [10]: 3%
- Population Mitochondria Different-Phenotype (%) [10]: 4%
- Population Mitotic Cells (%) [10]: 26%
- Population Normal (%) [10]: 97%
- Population Pyknosed Nuclei (%) [10]: 8%
- Population Tubulin-Different-Phenotype (%) [10]: 1%
- Total Cell Count [10]: 231
- Population Apoptotic (%) [11]: 90%
- Population Fragmented Nuclei (%) [11]: 14%
- Population Healthy Nuclei (%) [11]: 74%
- Population Hoechst High Intensity Objects (%) [11]: 4%
- Population Membrane Permeable-Phenotype (%) [11]: 6%
- Population Mitochondria Different-Phenotype (%) [11]: 1%
- Population Mitotic Cells (%) [11]: 9%
- Population Normal (%) [11]: 95%
- Population Pyknosed Nuclei (%) [11]: 10%
- Population Tubulin-Different-Phenotype (%) [11]: 2%
- Total Cell Count [11]: 505
- Population Fragmented Nuclei (%) [12]: 16%
- Population Healthy Nuclei (%) [12]: 77%
- Population Membrane Permeable-Phenotype (%) [12]: 16%
- Population Mitochondria Different-Phenotype (%) [12]: 2%
- Population Mitotic Cells (%) [12]: 10%
- Population Pyknosed Nuclei (%) [12]: 5%
- Population Tubulin-Different-Phenotype (%) [12]: 6%
- Total Cell Count [12]: 184

Reference: ChEMBL document CHEMBL5058577, “EUbOPEN Chemogenomics Library 2 (Multiplex)” (2022)
